Only some compounds are listed: those with a hit (about 1.7% of all), similar ones and a draw of the others.
Rce1 inhib: inhibitors of yeast Ras-converting enzyme; Q03530; yeast membranes, quenched prenylated peptide cleavage fluorescence; calls only; actives 0.27% (n = 290,000); AID 2563;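 active = fall in fluorescence gain of 50% or more versus controls, with final raw signal at or below 3038400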
Target sequence (Q03530 whole entry, looked up): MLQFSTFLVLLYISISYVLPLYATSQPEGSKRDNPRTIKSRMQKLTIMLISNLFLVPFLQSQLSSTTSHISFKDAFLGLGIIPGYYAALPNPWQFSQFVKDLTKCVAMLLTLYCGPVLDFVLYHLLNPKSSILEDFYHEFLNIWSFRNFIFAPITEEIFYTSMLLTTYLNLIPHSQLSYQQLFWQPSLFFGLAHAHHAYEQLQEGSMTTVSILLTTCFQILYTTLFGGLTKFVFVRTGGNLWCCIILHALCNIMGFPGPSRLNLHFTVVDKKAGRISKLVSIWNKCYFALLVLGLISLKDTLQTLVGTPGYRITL
AI-2 QS modul: Vibrio harveyi AI-2 quorum sensing modulation | activity change, % at 7.5 µM | actives 0.4% (n = 300,000) | Vibrio harveyi JMH597 AI-2 luminescence/OD600 ratio, 9 h; hits give low values; strain lacks LuxN and CqsS sensors; 0 = neutral-control median; in the data active = activity change below about -75%, passing the limit was not always enough;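 note: luminescence divided by OD600 gain over 9 h not by final OD600 alone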
ARNT-TACC3 inh: ARNT/TACC3 interaction disruption; AlphaScreen His-ARNT PAS-B/GST-TACC3 binding, luminescence; TACC3 fragment carries E629A point mutation; actives 0.66% (n = 390,000); Q9Y6A5; inhibition, % at 9.99 µM;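 active = mean inhibition of replicates at least 50% and at least half of replicates each reaching 50%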
CAL PDZ FP-1: blocks peptide binding to the human CAL PDZ domain | Q9HD26 | actives 0.92% (n = 300,000) | purified CAL PDZ, TMR-peptide fluorescence polarization, 1 h | inhibition, % at 24.9 µM;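 active = mean inhibition of at least 30% with at least half of replicates also reaching 30%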
CAL PDZ FP-2: human CAL PDZ-peptide interaction inhibition; purified CAL PDZ, TMR-peptide fluorescence polarization, 1 h; AID 504414; Q9HD26; inhibition, % at 20 µM; actives 0.02% (n = 330,000);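 active = highest replicate inhibition of at least 40%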
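material = purified tagged CAL PDZ domain construct (CerCALP) | compound dosing = 20 µM, one dose | times = 1 h at RT | measured by = fluorescence polarization from S- and P-plane intensities, G-factor corrected | read-out = inhibition from polarization loss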
Each line names hits and unclear results; the compound was inactive in the other large screens.

O=C(Nc1nnc(-c2ccncc2)o1)c1ccccc1F	none
CC(C)(C)c1n[nH]c(=S)n(/N=C/c2cccs2)c1=O	AI-2 QS modul -77
COc1ccccc1CNC(=O)COC(=O)c1cccnc1SCC(=O)NCc1ccccc1OC	CAL PDZ FP-1 83
Cc1cccc(NC(=O)CCc2ccccc2)c1	AI-2 QS modul -85
COc1ncnc2c1N[C@@](C)(O)c1c(F)c(F)c(F)c(F)c1S2	CAL PDZ FP-1 46
COc1cc(NS(=O)(=O)c2ccc(NC(=S)NC(=O)/C=C/c3ccco3)cc2)ncn1	none
COc1ccc(-c2noc(COc3ccccc3OC)n2)cc1OC	none (no result: CAL PDZ FP-1)
C[C@@H]1CN([C@@H](C)CO)C(=O)c2cccc(NC(=O)C3CCCCC3)c2O[C@H]1CN(C)CC1CC1	none (no result: Rce1 inhib, AI-2 QS modul, CAL PDZ FP-1, CAL PDZ FP-2)
C[C@H](CO)N1C[C@H](C)[C@@H](CN(C)C(=O)C2CC2)Oc2ncc(-c3cccnc3)cc2C1=O	none (no result: Rce1 inhib, AI-2 QS modul, CAL PDZ FP-1, CAL PDZ FP-2)
COc1ccc(N(CC(=O)N2CCN(c3ccccc3)CC2)S(=O)(=O)c2ccc(C)cc2)cc1	none (no result: CAL PDZ FP-1)
COc1ccc(C(=O)C2CCN(C(=O)c3ccc(OC)cc3)CC2)cc1	CAL PDZ FP-1 74
Cn1c(SSc2ccc(-c3cccnc3)n2C)ccc1-c1cccnc1	ARNT-TACC3 inh 17 (no result: Rce1 inhib, AI-2 QS modul)
CCCCOCCCNC(=O)CCCOc1ccccc1	none
OC(CNCC1CCCO1)Cn1c2ccc(Cl)cc2c2cc(Cl)ccc21 (centres undefined)	CAL PDZ FP-1 44
COc1cc(-c2cc(C(=O)Nc3nc4ccccc4s3)c3ccccc3n2)cc(OC)c1OC	CAL PDZ FP-1 87.0
O=C(c1ccc(-c2ccccc2)cc1)N1CCN(c2ccccn2)CC1	CAL PDZ FP-1 78.2
c1ccc2c(c1)CC1(CCCC1)N=C2N1CCOCC1	CAL PDZ FP-1 68
COc1ccc(CC(=O)N/N=C(\C)CC(=O)Nc2ccc3c(c2)OCCO3)cc1OC	CAL PDZ FP-1 44
OC(CNCC1CCCO1)Cn1c2ccccc2c2ccccc21 (centres undefined)	none
Cc1cccc(NS(=O)(=O)c2ccc(C(=O)NCC3(N4CCCCC4)CCCCC3)cc2)c1C	none
S=c1[nH]nc(-c2ccccn2)n1/N=C/c1ccc(Cl)cc1	ARNT-TACC3 inh 77
CCOC(=O)C1CCN(c2nc(C)cc(C)c2C#N)CC1	none
CCOC(=O)C(NC(C)=O)(NS(=O)(=O)c1ccccc1)C(F)(F)F (centres undefined)	none (no result: ARNT-TACC3 inh)
CCOc1ccc(NC(=S)N(CCN2CCOCC2)Cc2cc3cc4c(cc3[nH]c2=O)OCO4)cc1	CAL PDZ FP-1 63
O=C(NC1CCCCC1)c1ccc([N+](=O)[O-])cc1	CAL PDZ FP-1 92 (no result: Rce1 inhib, AI-2 QS modul)
S=C(N/N=C/c1ccc(Cl)cc1)N1CCOCC1	ARNT-TACC3 inh 61
CC(Oc1cc2oc(=O)c3c(c2cc1Cl)CCC3)C(=O)NCCCN1CCCC1=O (centres undefined)	none
c1cnc2ccc(C(c3nnnn3C3CCCCC3)N3CCN4CCCC4C3)cc2c1 (centres undefined)	none
O=C(NC1CCCN(Cc2ccc(Cl)cc2)C1)c1cccc(N2CCCC2=O)c1 (centres undefined)	CAL PDZ FP-2 139.3
CCOc1ccccc1NC(=O)CN1C(=O)COc2ccccc21	none
N=C1CCC(=N)c2c1c(O)c1ccccc1c2O	ARNT-TACC3 inh 51.0
CCOc1ccc(-n2cnnn2)cc1S(=O)(=O)NCCc1ccc(OC)c(OC)c1	none
COc1ccc(S(=O)(=O)N(C)C[C@H]2Oc3cc(C#CC4CC4)ccc3S(=O)(=O)N([C@@H](C)CO)C[C@@H]2C)cc1	none (no result: Rce1 inhib, AI-2 QS modul, CAL PDZ FP-1, CAL PDZ FP-2)
CCOc1ccc(CCNc2ccc3nnc(-c4ccccc4)n3n2)cc1OCC	none
CC(C)CN1CC(C)C(=O)NC1=S (centres undefined)	none (no result: Rce1 inhib, AI-2 QS modul)
CN(CCc1ccccc1)C(=O)c1cccc(NC(=O)Cc2cccc(NC(=O)C3CCCN(C(=O)C4CCCC4)C3)c2)c1 (centres undefined)	none (no result: Rce1 inhib, AI-2 QS modul)
COc1ccc(CN2C[C@H]3CCCN3c3cc(Br)ccc3S2(=O)=O)cc1	none (no result: Rce1 inhib, AI-2 QS modul)
CSc1ccc(C(=O)C2CCCN(C(=O)c3cccnc3SC)C2)cc1 (centres undefined)	Rce1 inhib active
C[C@H](CO)N1C[C@H](C)[C@H](CN(C)C(=O)Nc2cccc3ccccc23)Oc2c(NC(=O)Nc3ccc(C(F)(F)F)cc3)cccc2C1=O	none (no result: Rce1 inhib, AI-2 QS modul, CAL PDZ FP-1, CAL PDZ FP-2)
O=C(CNC(=O)c1cccc([N+](=O)[O-])c1)NC1CCCc2ccccc21 (centres undefined)	CAL PDZ FP-1 35.4 (no result: Rce1 inhib, AI-2 QS modul, ARNT-TACC3 inh)
CCCC(=O)N1C[C@H]2[C@@H](c3ccccc31)[C@@H](CO)N2Cc1cocn1	none (no result: Rce1 inhib, AI-2 QS modul, CAL PDZ FP-1, CAL PDZ FP-2)
COc1ccc(C(=O)N2CCC(C(=O)c3ccc(F)cc3)CC2)cc1	none (no result: Rce1 inhib)
CCNc1nc(NCC)nc(C(=O)Nc2ccccc2)n1	ARNT-TACC3 inh 96
Cc1[nH]c(=O)[nH]c(=O)c1/C=C/C(=O)O	CAL PDZ FP-1 70
Cc1ccc(O)c(-c2cc(-c3cccc(Br)c3)n[nH]2)c1	CAL PDZ FP-1 86
CCOC(=O)c1ccc(NC(=O)N2CCN(Cc3ccccc3)CC2)cc1	Rce1 inhib active
O=C(O)c1ccccc1N=Nc1c(O)[nH]c2ccc([N+](=O)[O-])cc12	ARNT-TACC3 inh 47
NC(=S)N/N=C/c1ccccc1OC(=O)/C=C/c1ccccc1	ARNT-TACC3 inh 34.4 (no result: CAL PDZ FP-1)
COc1ccc(NC(=O)COc2ccc(C)nc2[N+](=O)[O-])cc1S(N)(=O)=O	none (no result: Rce1 inhib, AI-2 QS modul, CAL PDZ FP-1)
CN(C)c1ccc(CNC(=O)C2CCN(S(=O)(=O)c3ccc4c(c3)oc(=O)n4C)CC2)cc1	none
O=C(COC(=O)c1cnccn1)Nc1c(Cl)cc(Cl)cc1Cl	none (no result: Rce1 inhib, AI-2 QS modul)
CCN(CC)S(=O)(=O)c1cccc(-c2n[nH]c(=S)n2Cc2ccccc2)c1	Rce1 inhib active
CC(=O)NC(c1ccccc1)c1cc([N+](=O)[O-])c2cccnc2c1O (centres undefined)	AI-2 QS modul -89.9
COc1cccc2c1C(=O)C=C(C)C2=O	none (no result: CAL PDZ FP-1)
CCCS(=O)(=O)c1nc(S(=O)(=O)c2ccc(C)cc2)c(NCCCN2CCCC2=O)s1	CAL PDZ FP-1 41.7
O=C1COc2ccc(S(=O)(=O)Nc3ccc4c(c3)OCO4)cc2N1	none (no result: Rce1 inhib)
CC(=O)c1ccc(NC(=O)NCc2ccc(F)cc2)cc1	AI-2 QS modul inconclusive (no result: CAL PDZ FP-1)
CN(C(=O)COC(=O)c1cn(-c2ccccc2)nc1-c1ccccc1)C1CCS(=O)(=O)C1 (centres undefined)	Rce1 inhib active
CSc1ccc(/C=C/C(=O)OCC(=O)NC2CC2)cc1	none (no result: Rce1 inhib, AI-2 QS modul)
COc1ccc(Cl)cc1NC(=O)C/C(C)=N/NC(=O)c1ccc(O)cc1	none
Cc1cc(NC(=O)Cc2ccccc2)c2ccccc2n1	none
Oc1ccc(-c2nc3ccccn3c2NCc2ccco2)cc1	Rce1 inhib active
Cc1nnc(NC2(C(F)(F)F)C(=O)Nc3c2c(=O)n(C)c(=O)n3C)s1 (centres undefined)	none (no result: CAL PDZ FP-2)
